Bioassay records from PubChem BioAssay.
Rows were chosen to be rich in hits. Some 1.5% of all compounds tested hit in one or more screens of this group.
EP2 antag = human EP2 receptor antagonists, primary screen, TR-FRET cAMP, C6 glioma cells; Prostaglandin E2 receptor EP2 subtype (Homo sapiens), P43116; C6 glioma cells expressing human EP2; cells stimulated with saturating PGE2; inhibition, % at 25 µM; 260,000 compounds, 0.52% hits; AID 1422, 2008;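 active = percent inhibition above 40 after rounding to a whole number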;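 also: rat C6 glioma host cells with rolipram phosphodiesterase inhibitor present; the protocol text gives 20 µM as final concentration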
Target sequence (P43116 whole entry, looked up): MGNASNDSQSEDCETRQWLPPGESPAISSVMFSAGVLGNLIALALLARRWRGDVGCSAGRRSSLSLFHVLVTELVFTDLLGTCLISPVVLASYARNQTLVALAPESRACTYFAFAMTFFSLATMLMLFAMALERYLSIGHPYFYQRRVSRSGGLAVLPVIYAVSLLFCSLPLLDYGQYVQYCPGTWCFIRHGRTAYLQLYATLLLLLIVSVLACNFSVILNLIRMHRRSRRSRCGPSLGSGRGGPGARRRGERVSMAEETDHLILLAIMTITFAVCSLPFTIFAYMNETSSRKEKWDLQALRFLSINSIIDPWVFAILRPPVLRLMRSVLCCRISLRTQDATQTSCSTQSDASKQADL
EP2 modulator = EP2 receptor modulators, cAMP readout, primary screen, cell-based, HTRF cAMP, PGE2 stimulation; Prostaglandin E2 receptor EP2 subtype (Homo sapiens), P43116; 260,000 compounds, 0.83% hits; induction, % at 25 µM; EP2-expressing cells, cAMP HTRF FRET, PGE2 co-stimulation;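 active = compounds whose cAMP rise, as percent of the full-agonist control response, exceeds 60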;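 also: rat C6 glioma line stably carrying human EP2 under a CMV promoter; the protocol text gives 20 µM as final concentration; 100% = response of wells given 1 µM PGE2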
ABCG2 block = ABCG2 efflux pump inhibitors, primary screen, multiplex with ABCB1, IgMXP3 cells, flow cytometry | 190,000 compounds, 0.1% hits | AID 1325, 2008 | inhibition, % at 6.6 µM | Broad substrate specificity ATP-binding cassette transporter ABCG2 (Homo sapiens), Q9UNQ0 | JC-1 efflux;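 active = inhibition above 80%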;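 also: 0% = DMSO and 100% = nicardipine control wells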
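Read-out basis: Efflux inhibition in percent versus controls | Test system: ABCG2 IgMXP3 and barcoded ABCB1 CCRF-Adr cell mix | Quantity: 3 million cells/mL in well | Schedule: 10 min at 25 °C | Control set: Nicardipine as high control, DMSO as low control | Reagent: JC-1 as fluorescent efflux pump substrate | Signal: Flow cytometry of retained JC-1 fluorescence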
ABCB1 inh = ABCB1 efflux pump inhibitors, primary screen, cell-based, multiplex, flow cytometry, ABCG2 counter-screen; ATP-dependent translocase ABCB1 (Homo sapiens), P08183; CCRF-Adr cells, JC-1 efflux; inhibition, % at 6.6 µM; 190,000 compounds, 0.067% hits; AID 1326, 2008; in the data active = inhibition above about 40%;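 also: 0% = vehicle and 100% = reference inhibitor; higher value means more JC-1 retained so stronger ABCB1 efflux block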
RBBP9 inhibitor = human RBBP9 inhibitors, primary screen, biochemical, fluorescence polarization, FP-Rh probe, HTS; Serine hydrolase RBBP9 (Homo sapiens), O75884; recombinant RBBP9; inhibition, % at 7.94 µM; 220,000 compounds, 0.2% hits;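 active = inhibition above the campaign mean of all tested compounds plus 3 SD, cut at about 14% in these data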;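 also: plate controls were DMSO wells with RBBP9 for no effect and wells lacking RBBP9 protein for full effect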
Target sequence (O75884 whole entry, looked up): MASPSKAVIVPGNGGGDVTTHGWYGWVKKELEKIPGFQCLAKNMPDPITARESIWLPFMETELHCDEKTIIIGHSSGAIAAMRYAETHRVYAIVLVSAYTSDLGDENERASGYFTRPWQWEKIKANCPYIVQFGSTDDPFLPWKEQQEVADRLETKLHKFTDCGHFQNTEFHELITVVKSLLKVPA
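Test system: recombinant human RBBP9; Timing: 30 min then 45 min, 25 °C; Detection: fluorescence polarization; Control set: RBBP9 with DMSO as uninhibited control, no-protein wells as full inhibition; Compound dosing: one concentration, 7.94 µM nominal, 0.794% DMSO; Probe or stimulus: FP-Rh activity-based probe, 375 nM before mixing.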
EP2 confirm = cAMP induction in EP2, EP4, beta2-AR and parental cells, confirmation, counter-screen for EP2 modulator project, cell-based, five parallel assays, C6 glioma, HEK293; cAMP HTRF induction; plus low (about EC15) PGE2 agonist; calls only at 20 µM (by protocol); shares compounds with EP2 modulator; 1,300 compounds, 47% hits;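 active = cAMP induction above 50% in the main assay while under 30% in all four parallel counter assays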;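 also: rat C6 glioma cells stably expressing human EP2 receptor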
ABCB1 confirm = ABCB1 efflux pump inhibitors, confirmation, cell-based, single point, ABCG2 counter-screen. shares compounds with ABCG2 block. 270 compounds, 7% hits. CCRF-Adr cells, JC-1 efflux, flow cytometry. inhibition, % at 6.6 µM;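 active = inhibition of pump activity above 50%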;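 also: 0% = DMSO and 100% = nicardipine full pump inhibition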
ABCG2 confirm = ABCG2 efflux pump inhibitors, confirmation, single point, IgMXP3 cells, ABCB1 counter-screen paired | 270 compounds, 6% hits | inhibition, % at 6.6 µM | JC-1 efflux, flow cytometry | shares compounds with ABCG2 block;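 active = inhibition above 50%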;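 also: 0% = DMSO wells and 100% = nicardipine pump inhibitor wells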
IgMXP3 autofluor = compound autofluorescence in ABCG2-expressing IgMXP3 cells, confirmation, artefact control for ABC transporter inhibitor project, cell-based, 488/530 nm, flow cytometry | shares compounds with ABCG2 block | compound autofluorescence 488/530 nm; hits give high values | fluorescence at 6.6 µM | 270 compounds, 30% hits | AID 1480, 2009;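 active = fluorescence in ABCG2-expressing cells above the plate's control-well mean plus 3 SD, cut at about 15 in these data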;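 also: median cell fluorescence with compound minus that of DMSO-treated control cells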
CCRF-Adr fluor = compound autofluorescence in ABCB1-expressing CCRF-Adr cells, confirmation, artefact control for ABC transporter inhibitor project, cell-based, 488/530 nm, flow cytometry; AID 1483, 2009; 270 compounds, 30% hits; compound autofluorescence 488/530 nm; hits give high values; shares compounds with ABCG2 block; fluorescence at 6.6 µM;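 active = fluorescence beyond the plate control mean plus 3 SD, with a fluorescence-to-maximum score over 2, cut at about 25 in these data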
RBBP9 inh conf = human RBBP9 inhibitors, retest, confirmation, biochemical, fluorescence polarization, FP-Rh probe, triplicate. shares compounds with RBBP9 inhibitor. 410 compounds, 36% hits. recombinant RBBP9. AID 1537, 2009. inhibition, % at 7.94 µM;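 active = inhibition above the hit cutoff derived for the primary screen, cut at about 15% in these data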;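 also: 0% = RBBP9 with DMSO and 100% = wells lacking RBBP9 protein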
The depositor's hits bear a star; i = inactive; · = no result shown; + = active, no number.

SMILES	EP2 antag	EP2 modulator	ABCG2 block	ABCB1 inh	RBBP9 inhibitor	ABCB1 confirm	ABCG2 confirm	IgMXP3 autofluor	CCRF-Adr fluor	others
O=C(c1nc2ccccc2s1)C1CCN(C(=O)c2cc(-c3cccs3)[nH]n2)CC1	·	-99	·	·	·	·	·	·	·
Clc1ccc(Cl)c(-c2ccc(/C=N/c3ncn[nH]3)o2)c1	30	71*	83*	4	-7	0	9	1.1	-0.64	EP2 confirm=i
CC(=O)N1c2ccc(NC(=O)c3cccc(N4CCCC4=O)c3)cc2CC1C (configuration not stated)	5	-29	·	·	·	·	·	·	·
COc1cccc(-c2nc(N3CC(C)CC(C)C3)c3ccccc3n2)c1O (configuration not stated)	·	70*	61	12	-7	72*	46	-1.9	-4.9	EP2 confirm=+
CCCC(c1nnnn1Cc1ccco1)N(Cc1cc2cc(C)cc(C)c2[nH]c1=O)CC1CCCO1 (configuration not stated)	10	-3	·	·	·	·	·	·	·
CCOC(=O)c1c(NC(=O)C2CC2)sc(C)c1CC	5	36	11	1	-5	·	·	·	·
O=C(O)c1ccc(CNCc2ccccc2Cl)cc1	10	26	0	0	-5	·	·	·	·
O=C(O)c1cc2ccccc2c(S(=O)(=O)O)c1O	10	4	·	·	·	·	·	·	·
COC(=O)COc1cccc2c(=O)n(CC(=O)NCCc3ccccc3)ccc12	10	-14	-2	0	18*	·	·	·	·	RBBP9 inh conf=12
O=Nc1c(-c2cccc([N+](=O)[O-])c2)nc2ncccn12	10	-55	·	·	21*	·	·	·	·	RBBP9 inh conf=24*
COCCn1c(SCC(=O)N2CCc3ccccc3C2)nc2cc(Cl)ccc2c1=O	7	-80	26	33	3	27	29	-1.5	-3.6
O=C1C2C3c4ccccc4C(c4ccccc43)[C@@H]2C(=O)N1c1ccccn1 (some centres not stated)	9	1	·	·	-2	·	·	·	·
COc1ccc(NC(=S)NNc2ccc(S(=O)(=O)Nc3ccccc3C(=O)O)cc2[N+](=O)[O-])cc1	11	-23	·	·	22*	·	·	·	·	RBBP9 inh conf=15*
Cn1ncc(SCc2ccccc2)c(Cl)c1=O	6	-31	·	·	-12	·	·	·	·
CCCCNc1c2c3c(cccc3n(C)c1=O)C(=O)c1ccccc1-2	9	59	142*	66*	24*	4	16	71*	132*	RBBP9 inh conf=30*
COc1ccc2cc(C(=O)OC(C)C)sc(=O)c2c1OC	7	13	87*	2	-4	1	60*	-1.9	-3.8
CC1=CC(C)(C)N(S(=O)(=O)c2ccc(C)cc2)c2cc(C)ccc21	13	70*	3	1	21*	·	·	·	·	EP2 confirm=+;RBBP9 inh conf=9
Cc1cc(-c2ccccc2)c2c(n1)sc1c(O)cc(=O)[nH]c12	18	27	·	·	-2	·	·	·	·
N#C/C(=C/c1ccc(N2CCCCC2)o1)C(=O)Nc1ccc2ccccc2c1	14	-17	+	134*	1	-144	-90	397*	624*
Cc1ccc(S(=O)(=O)Nc2ccc3oc(=O)sc3c2)c(C)c1	12	-6	-6	0	20*	·	·	·	·	RBBP9 inh conf=16*
O=C(CSc1nc(-c2ccco2)cc(C(F)(F)F)n1)NCc1ccccc1	4	-141	·	·	·	·	·	·	·
CCOc1ccc(OCC)c(NC(=O)CN2CCN(c3cccc(C)c3)CC2)c1	·	73*	74	3	-8	10	30	1.7	4.5	EP2 confirm=+
CCn1nnc(NC(=O)c2ccc(C)c(Cl)c2)n1	3	-28	·	·	·	·	·	·	·
COC(=O)C1=C(C)NC(C)=C(C(=O)OC)C1c1ccc(-c2cccc(Cl)c2Cl)o1	4	8	85*	4	-2	8	6	0.21	-1.3
Cn1c(=O)c(NCCc2ccccc2)c2c3c(cccc31)C(=O)c1ccccc1-2	2	77*	151*	70*	109*	10	33	55*	143*	EP2 confirm=+;RBBP9 inh conf=144*
SMILES	EP2 antag	EP2 modulator	ABCG2 block	ABCB1 inh	RBBP9 inhibitor	ABCB1 confirm	ABCG2 confirm	IgMXP3 autofluor	CCRF-Adr fluor	others
CCCCn1c(-c2csc(CCC)c2)n[nH]c1=S	15	59	-6	-1	-1	·	·	·	·	EP2 confirm=i
COc1ccc(OCC(=O)Nc2ccccc2-c2ccccc2)cc1	3	15	15	0	-6	·	·	·	·
CC(C)c1cccc(O)c(=O)c1	19	28	0	1	1	·	·	·	·
CCOC(=O)c1cc(-c2ccc(C)cc2)n(CCC(=O)NCCCOC)c1C	4	11	1	0	15*	·	·	·	·	RBBP9 inh conf=2
Cc1cccc(NC(=O)CSc2nc3nc4c(cc3c(=O)n2-c2ccccc2)CCCC4)c1	0	9	3	6	-9	·	·	·	·
CCN(CC)CCNC(=O)CN1N=C(C(C)(C)C)Cn2c(cc3ccccc32)C1=O	0	1	·	·	·	·	·	·	·
O=C(O)c1ccc(N/N=C/c2cn(Cc3ccccc3F)c3ccccc23)cc1	5	87*	·	·	17*	·	·	·	·	RBBP9 inh conf=11
Cc1cccc2cc(C(c3nnnn3C3CCCCC3)N3CCCc4ccccc43)c(=O)[nH]c12 (configuration not stated)	17	33	·	·	·	·	·	·	·
C=CCSc1ncnc2sc(C)c(C)c12	3	55	41	1	-7	·	·	·	·	EP2 confirm=i
